# High-throughput results as filed in PubChem.
# NPY Y1 blocker – blocks the human neuropeptide Y Y1 receptor; P25929; HEK293-CNG Y1 cells, membrane potential fluorescence; NPY at EC95, then isoproterenol; inhibition, % at 3.6 µM; 200,000 compounds, 1% hits; AID 1040;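 active means inhibition above the campaign mean inhibition of all tested compounds plus 3 SD, cut at about 20% in these data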;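 further: 0% = DMSO wells given NPY plus isoproterenol and 100% = isoproterenol alone without NPY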
#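 Assay system: HEK293 Y1/CNG channel cell line; Doses: single compound dose of 3.6 µM, 0.4% DMSO; Timing: dye 3 h, compound 60 min room temperature, stimulation 45 min; Technique: Membrane-potential fluorescent dye readout; Measure: % inhibition of NPY effect.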
# NPY Y2 blocker – antagonists of human neuropeptide Y receptor Y2; inhibition, % at 2.7 µM; 140,000 compounds, 0.99% hits; NPY-Y2 expressing cells, antagonist mode; in the data active means inhibition above about 17%;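 further: 0% = vehicle with agonist challenge and 100% = reference antagonist with challenge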
# Target sequence (P49146 whole entry, looked up): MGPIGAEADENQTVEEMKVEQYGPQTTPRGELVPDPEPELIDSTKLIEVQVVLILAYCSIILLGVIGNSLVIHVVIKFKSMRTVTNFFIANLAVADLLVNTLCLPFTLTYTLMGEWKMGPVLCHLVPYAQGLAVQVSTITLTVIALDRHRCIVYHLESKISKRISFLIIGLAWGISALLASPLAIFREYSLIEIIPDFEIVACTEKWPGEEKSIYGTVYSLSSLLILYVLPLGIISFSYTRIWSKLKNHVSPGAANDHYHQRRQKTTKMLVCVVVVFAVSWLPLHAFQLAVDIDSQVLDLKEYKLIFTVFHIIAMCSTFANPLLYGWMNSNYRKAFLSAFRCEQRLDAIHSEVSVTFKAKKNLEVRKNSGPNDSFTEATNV
# NPY2 pot ag – potentiates or activates human NPY-Y2 receptor; P49146; cells expressing NPY-Y2, potentiator/agonist read-out; activation, % at 3.6 µM; 220,000 compounds, 0.45% hits; in the data active means activation above about 27%;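 further: cells stimulated with NPY near EC25 plus isoproterenol at EC100; 0% = vehicle plus submaximal agonist and 100% = vehicle plus saturating agonist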
# NPY-Y1 PAM-ag – human NPY-Y1 potentiation or agonism, primary screen | P25929 | NPY-Y1 expressing cells, potentiator/agonist activation | activation, % at 3.6 µM | 220,000 compounds, 0.37% hits; in the data active means activation above about 33%, passing the limit was not always enough;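 further: cells stimulated with NPY at EC10 then isoproterenol at EC100; 0% = low agonist plus stimulus and 100% = saturating agonist plus stimulus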
# NPY-Y2 confirm – human NPY-Y2 potentiation or agonism, confirmation. shares compounds with NPY2 pot ag. cell-based NPY-Y2 potentiator/agonist assay. activation, % at 3.6 µM. 450 compounds, 20% hits. AID 1539; in the data active means activation above about 33%
# NPY-Y1 counter – NPY-Y1 potentiation or agonism as NPY-Y2 counter-screen; shares compounds with NPY2 pot ag; Y1 HEK293-CNG cells, membrane potential fluorescence; activation, % at 3.6 µM; 450 compounds, 20% hits; AID 1651; in the data active means activation above about 45%;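 further: cells stimulated with submaximal NPY then isoproterenol with phosphodiesterase inhibitor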
# NPY-Y1 ag 2 – human NPY-Y1 agonism as NPY-Y2 potentiator counter-screen. shares compounds with NPY2 pot ag. 450 compounds, 37% hits. activation, % at 3.6 µM. HEK293 Y1-CNGC, membrane potential fluorescence. AID 1702;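 active means activation above the mean of DMSO-only control wells plus 3 SD, cut at about 18% in these data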;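 further: cells stimulated with 1 µM isoproterenol plus the PDE inhibitor Ro 20-1724; 0% = isoproterenol with DMSO and no NPY and 100% = 40 nM NPY; Y1 agonists lower the membrane potential dye signal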
# CNGC inhibitor – cyclic nucleotide gated channel inhibition as counter-screen | shares compounds with NPY2 pot ag | HEK293-CNG parental, isoproterenol cAMP, membrane potential fluorescence | 450 compounds, 32% hits | inhibition, % at 3.6 µM;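 active means inhibition above the control-well mean plus 3 SD of those wells, cut at about 22% in these data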;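 further: 0% = DMSO with isoproterenol and 100% = DMSO without isoproterenol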
# NPY-Y2 ag 2 – NPY-Y2 agonism, counter-screen for Y2 potentiators. shares compounds with NPY2 pot ag. HEK293 Y2/CNGC cells, membrane potential fluorescence, agonist mode. activation, % at 3.6 µM. 450 compounds, 56% hits. AID 1710;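 active means activation above the mean of solvent-only control wells plus 3 SD, cut at about 10% in these data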;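 further: cells stimulated by isoproterenol with no NPY added so direct agonism is tested; 0% = DMSO with isoproterenol alone and 100% = NPY at EC100 plus isoproterenol; agonism lowers probe fluorescence through less cAMP and CNG channel opening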
# * hit, by the source's call; . = no result given. Only some compounds are listed: those with a hit (about 1.9% of all), similar ones and a draw of the others.
SMILES,NPY Y1 blocker,NPY Y2 blocker,NPY2 pot ag,NPY-Y1 PAM-ag,NPY-Y2 confirm,NPY-Y1 counter,NPY-Y1 ag 2,CNGC inhibitor,NPY-Y2 ag 2
O=C(CN1CCN(c2ccccc2)CC1)N/N=C/c1cccc(F)c1,7.0,3.6,-10.2,15.7,.,.,.,.,.
CC1Cc2cc(-c3csc(NC(=O)Cc4cccs4)n3)ccc2N1S(C)(=O)=O (stereo not given),15.0,12.9,43.8*,13.8,0.4,-15.8,-28.6,-17.9,-1.4
CCC(CCC(=O)NNC(=O)Cc1ccc([N+](=O)[O-])cc1)C(=O)O (stereo not given),.,.,-6.7,-29.4,.,.,.,.,.
NC(=NCCc1ccccc1)NS(=O)(=O)c1ccccc1,6.5,2.1,-5.6,-12.2,.,.,.,.,.
O=C(/C=C/c1ccccc1)Nc1ccc(C(=O)N2CCCCC2)cc1,-2.4,.,-12.5,-3.9,.,.,.,.,.
Cc1cc(C)n(-c2ccc(C(=O)Nc3ccc(S(=O)(=O)NCc4ccco4)cc3)cc2)n1,-1.9,1.3,37.9*,5.5,-1.9,-40.9,-26.2,-6.4,-9.3
O=C(c1ccc(S(=O)(=O)Nc2ccc(F)cc2)cc1)N1CCN(c2ccccn2)CC1,-5.0,.,8.1,-2.9,.,.,.,.,.
Cc1ccnc(NC(=O)COc2c(C)cc(C)cc2[N+](=O)[O-])c1,3.3,8.4,6.8,-25.3,.,.,.,.,.
Cc1c([N+](=O)[O-])c(C(=O)Sc2ccc(Br)cc2)nn1C,.,.,44.0*,43.5,9.4,15.1,1.0,5.3,15.7*
Cc1cc(C(=O)NN)c(Cl)cc1Cl,.,.,-13.6,-17.3,.,.,.,.,.
NC(=NCCc1c[nH]c2ccccc12)NC(=O)c1ccc(Cl)cc1,-1.3,.,27.7*,27.1,26.2,30.5,39.4*,37.3*,42.4*
CCn1c(/C=C/Nc2ccccc2)[n+](CC)c2ccc(Cl)cc21,4.4,12.5,0.2,-6.4,.,.,.,.,.
COc1cc2nc(NCC3CCCO3)n3nc(-c4cccnc4)nc3c2cc1OC (stereo not given),2.8,-2.4,64.8*,14.9,-0.8,7.8,0.9,4.5,8.9
COC(=O)c1ccc(S(=O)(=O)NC(C)(C)C)n1C,.,.,0.5,17.5,.,.,.,.,.
CCOc1ccc(CN(C)CCc2ccccn2)cc1,3.7,.,5.0,9.4,.,.,.,.,.
CN(C)c1cc(N/N=C/c2ccc(Cl)cc2)nc(N(C)C)n1,4.4,.,-14.2,-0.7,.,.,.,.,.
COC(=O)c1ccccc1NC(=S)N(Cc1ccc2c(c1)OCO2)Cc1cc2cccc(C)c2[nH]c1=O,3.1,3.2,17.3,11.2,.,.,.,.,.
CCCCNC(=O)CSc1nc2ccsc2c(=O)n1CCCC(=O)NCCc1ccc(S(N)(=O)=O)cc1,-1.5,.,8.0,-5.2,.,.,.,.,.
COCCNC(=O)[C@H](CSCc1ccccc1)N1Cc2ccccc2C1=O,.,.,102.2*,4.0,0.3,3.4,3.0,-0.8,4.7
c1ccc(-c2csc3ncnc(NCCN4CCOCC4)c23)cc1,-5.2,2.8,0.5,1.1,.,.,.,.,.
c1ccc(-c2nc(-c3cccs3)[nH]c2-c2ccccc2)cc1,-8.8,-2.4,41.1*,37.2,27.8,45.7*,26.6*,26.2*,28.2*
CCOC(=O)C1CCN(c2ncnc3c2cnn3-c2ccc(Cl)cc2)CC1,2.0,9.0,48.0*,-1.5,-21.2,-34.4,-7.5,-11.8,4.9
CCC(=O)Nc1nc(-c2ccc3c(c2)CC(C)N3S(C)(=O)=O)cs1 (stereo not given),-2.9,.,-13.4,7.0,.,.,.,.,.
N#Cc1cnn(-c2ccc(F)cc2)c1N,.,.,55.2*,12.8,-6.5,-13.7,-25.4,-7.3,-14.9
CCc1ccc(NC(=O)C(C)OC(=O)c2ccc(N3CCCC3)c([N+](=O)[O-])c2)cc1 (stereo not given),-3.1,4.6,5.7,-15.1,.,.,.,.,.
C=CCN1C(=O)/C(=C/c2ccc(OC(C)=O)c(OCC)c2[N+](=O)[O-])SC1=S,4.3,.,36.1*,9.9,14.2,-5.2,5.1,1.6,12.2*
COC(=O)C(C)SC1=N/C(=C/c2ccc(-n3cncn3)cc2)C(=O)N1 (stereo not given),.,.,-10.1,-3.5,.,.,.,.,.
